Measurements published in the EternaBench riboswitch data.

Tested on: MS2 coat protein
Assay: apparent Kd, MS2 coat protein; higher = weaker binding; RNA-MaP array; FMN 200 µM where present
In short: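 The apparent Kd comes from binding curves fitted cluster by cluster, filtered, and summarised as a median. Those curves followed SNAP-549-labelled MS2 coat protein from 0.7 or 1.5 nM, doubling to 3 µM, on Illumina sequencing-chip clusters where stalled E. coli RNA polymerase had transcribed the designs, without and then with constant ligand. The buffer was 100 mM Tris-HCl pH 7.5, 80 mM KCl, 4 mM MgCl2, BSA, DTT, yeast tRNA and Tween-20, and green signal was normalised to red-channel RNA signal and control-cluster median Fmax.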

[1] = designed as: OFF switch for flavin mononucleotide, no ligand
[2] = ligand present: flavin mononucleotide, designed as: OFF switch for flavin mononucleotide
[3] = designed as: ON switch for flavin mononucleotide, no ligand
[4] = ligand present: flavin mononucleotide, designed as: ON switch for flavin mononucleotide

Row | Sequence | apparent Kd [1] [nM] | apparent Kd [2] [nM] | apparent Kd [3] [nM] | apparent Kd [4] [nM]
1 | GGUGGCGUGAUAACGCUAGAUAUAACAUGAGGAUCACCCAUGUAGGAUAUCCCGCCGUGAGGGCGGGAGAAGGACAACCGAUGG | 37.1 | 34.9 |  | 
2 | CGCUAAUAAAUAGUAAUAAAAGUACAGGAUAUGUUACAUGAGGAUCACCCAUGUAUUGGGUAAGAACAGAAGGGUAUAUUAGCG | 153 | 115 |  | 
3 | GUGGUACAUGAGGAUCACCCAUGUUAGGAUAUCGCGUGAGGUAAAACUUACACACACACGAGAAGGGACGUCUU | 45.9 | 41 |  | 
4 | AGCAACAUGAGGAUCACCCAUGUUGGUUCGAAAACGGACUCACAGGAUAUACGGCAUAAUCGCUCGUAGAAGGGUGCGUCCUCA |  |  | 14 | 12.8
5 | GCGUAAUAGGUGUAGCUAGUCAUUCAAGAAGGGUGAAGAACAUGAGGAUCACCCAUGUGGUUUAUACAGGAUAUUGAUAUACGC |  |  | 363 | 90.4
6 | AAAAUCUAUUGAGGAUAUUCAUACACUGCAUACGGAGAAGGCAAACAAUCAUGAGGACAUGAGGAUCACCCAUGUUGUGACCAU |  |  | 17.6 | 15.3
7 | GUCCUACAUGAGGAUCACCCAUGUGAGGAUAUGGAUUCGCUGGCCGUAGCCAGUGGAUCCAGAAGGCGCAUGAU | 26.9 | 82.8 |  | 
8 | GGUACCAACACAGGAUAUGCUAUCCUUUGGGUAGCAGAAGGGUGAAACAUGAGGAUCACCCAUGUGGUGCCACCCGGUGACGGG |  |  | 1180 | 89.2
9 | UUUCUCUGUGUGAGGAUAUACUUGUUUGGGUUUUUGUAGAAGGCACAUGAGGAUCACCCAUGUAUUUUGUCGUG | 34.4 | 55.6 |  | 
10 | AAUUAUUUACAGAAGGAGUAUGAUAAUGUUUUACUAGGAUAUGUAUACAUGAGGAUCACCCAUGUUAUUGUAGGUUUUUUAUGU | 12.7 | 9.65 |  | 
11 | CCAUAUAGGUAGGAUAUCGAUUUUAAUUAAUAUCGAGAAGGGUCAACAUGAGGAUCACCCAUGUCAGCAUGUAC | 80.4 | 75.5 |  | 
12 | UGUAUGUGGGCAGGAUAUACAUGAAUAUAUAUGAUGUAGUAUGAUGUAACAUGAGGAUCACCCAUGUAGAAGGGCCGGUGUAUG | 165 | 214 |  | 
13 | GGUGGACAUGAGGAUCACCCAUGUGAGGAUAUCGGCCGGUUCGCGGUGGCUGGCGUCUCGAGAAGGCGCAUAGU | 36.9 | 40.2 |  | 
14 | AGGGUAGUAGGAUAUACAUGAGGAUCACCCAUGUUUCCAUUACGUGACUGGUCCUAGUGUAGAAGGGCUAGCAC |  | 17.4 |  | 
15 | CAGAAGUCAGGAUAUGCUGCUCGUCACUUGCGUGAUGAGUAGCAGAAGGGACAUGAGGAUCACCCAUGUAAAGC | 53.5 | 87.1 |  | 
16 | AUGCUUUGUGUAGGAUAUGCAUACGGUACGUAUGCAGAAGGACAUGAGGAUCACCCAUGUAUAUUAUUAUUACAUAUCAUACAU | 35.3 | 229 |  | 
17 | CUUUUGGGAGGAUAUUAGUAGUAAAUAAAUAAAAUUACUACUGAGAAGGCACAUGAGGAUCACCCAUGUUCCUC | 17.9 | 26.1 |  | 
18 | UGUCGGAGCAGAGGAUAUUACAUGAGGAUCACCCAUGUAUGAACCAAUAGCUGGAAACAGCGAUGUAAGAAGGCUGCUCCGACA | 10.2 | 124 |  | 
19 | UGUGAGUUGAUGUUAGAUCGGAGUACAUGAGGAUCACCCAUGUAGGAUAUUCAAAGACGCAGAUAGAAGAAGGACAUAGGUUUC | 15.2 | 14.3 |  | 

Row | Sequence | apparent Kd [1] [nM] | apparent Kd [2] [nM] | apparent Kd [3] [nM] | apparent Kd [4] [nM]
20 | UCAUCUUGUCGAGGAUAUAUUAACAUGACAUGAGACACAUGAGGAUCACCCAUGUAUUUUUUUUUAUAGAAGGCGACUAUAUGU |  |  | 32.6 | 52.9
21 | GAUUGACAAGGAUAUACAUGAGGAUCACCCAUGUGCUUCAGCUAGGAGACUAGCAUUGGUAGAAGGUGUUAAUC | 20.3 | 68.4 |  | 
22 | AACACUUAAAAGUGAGGCGAUAGGUAGGAUAUACAUGAGGAUCACCCAUGUAUGGGCUAUCUGCGGUAGAAGGACCUCUGGCCC | 6.44 | 8.84 |  | 
23 | AAUUUCAGAAGAGGAUAUUGACAUGAGGAUCACCCAUGUAUUUGGGAAUGUUUACUGAAUUCUUACAAGAAGGUUUACGAACUU | 98 | 79.7 |  | 
24 | CAAUUUAUAACAGGAUAUGUAAUACAAUAGUUAAUAGAAGGGUUUAAUACAUGAGGAUCACCCAUGUCAUGUGUCAUAAUUACC | 33 | 26 |  | 
25 | AAUUGACACGUAGGAUAUCGAUCUAUAUUAACUCGAGAAGGACGUACAUGAGGAUCACCCAUGUUUAAUGGAGUAGAUAUGUUG | 82.8 | 308 |  | 
26 | CGAGUUUUUGAGAAGGCAUAUUAUAUUUAUAGUCAUGUUAACAUGAGGAUCACCCAUGUUCUCUAUGAGGAUAUCAGUUUAUCG | 7.68 | 7.87 |  | 
27 | GUAAGCAUGUCAGGAUAUCGCAAUAUCAAACCGUGAGAAGGGACAUGAGGAUCACCCAUGUAUUGUUCGGGAGGACCCAGCUGA | 67.3 | 358 |  | 
28 | AAUUUACAUGAGGAUCACCCAUGUGAGGAUAUAUAUAUAUGCUUGUUAUUGCGUGUGUGUAGAAGGCGCGUGAU | 21.1 | 21 |  | 
29 | AUACUCAUGUAAGGAUAUGCAGCCGUUUCGGCUGCAGAAGGUACUAUAAUACAUGAGGAUCACCCAUGUCUCUCGCAUUGCGGG |  |  | 400 | 101
30 | UGAUAGCACAGAGGAUAUGCGUAGUGUUAUCUCUACAUGAGGAUCACCCAUGUAGAAGGCUGUGCUAUCUAAGUCGGAAACGAC | 5.95 | 9.9 |  | 
31 | CUCGUGUUAGGAUAUGGAUAGCCGUUUGACGAGCGAGGGCACUAGAAGGAACAUGAGGAUCACCCAUGUAAAAA | 21.3 | 21.1 |  | 
32 | AAAAGACAUGAGGAUCACCCAUGUGAAAACGUGCGAGGAUAUGUAUGGAAACCAUACUGUACAGAAGGCGUUUGUC |  |  | 31.2 | 31.6
33 | AAAUCCGAAGGAUAUACAUCAAAAGCAAACUGACCCUCACGACAUGAGGAUCACCCAUGUAGAAGGUUGGAAAU | 20.3 | 18.1 |  | 
34 | AAAUAAAGUACCUUGAUAUCCUCACAUGAGGAUCACCCAUGUCAGGAUAUUUGUCCUAAAAGGACAGAGAAGGGACAAGGUAUA | 5.82 | 6.19 |  | 
35 | AUACUAAAUGAAGGAUAUCUAAGCAUAAACCUGAGAGAAGGUCAUUUUUACAUGAGGAUCACCCAUGUUGUGAUUAAUGGGUUA | 71.8 | 144 |  | 
36 | CGCUAUGAUGGGUUUAAUGGAGCAUAGGAUAUGCUUGUACAUGAGGAUCACCCAUGUUAUAUUUUGCAGAAGGGUGCAUUUGCG |  |  | 284 | 95.3
37 | AAAUAAGUUGCAGGAUAUUAUUUUUGAUAAAUAUAAGAAGGGCAACAAACCUCACAUGAGGAUCACCCAUGUACCCAUGUAUCU | 65.5 | 30 |  | 
38 | UGAGAUGUAGUAGGAUAUCAGGUUACAUGAGGAUCACCCAUGUUAGAUUGGUGGAUAGAUGUUGAUGAGAAGGACUUUUGAGUG | 66.7 | 116 |  | 

Row | Sequence | apparent Kd [1] [nM] | apparent Kd [2] [nM] | apparent Kd [3] [nM] | apparent Kd [4] [nM]
39 | AGUACGUCAGGAUAUCUGAUGUCUAACUUCGGUUAGACAUCAGAGAAGGGACAUGAGGAUCACCCAUGUACAAA | 41.8 | 36.9 |  | 
40 | AGCUGGUGACAGCAUCCAUCCUGACAUGAGGAUCACCCAUGUAGAAGGCUGUACGGUUACCGUACAGAGGAUAUACAAUGAUGG | 10.1 | 22.3 |  | 
41 | GGUGCGUAUGUGAGGAUAUGCUGGUCCUUGGUUCAGCAGAAGGCACAUGAGGAUCACCCAUGUGGUGUCGUACC | 289 | 26.4 |  | 
42 | CAGUACUGAGGAUAUACAUGAGGAUCACCCAUGUGUUCCAGGUAGGAAACUAGCAAAAGUAGAAGGCAGUACUG | 19 | 127 |  | 
43 | GGAUCUUGGGUCAGGAUAUGCUGAUAGUUAUGUCAGCAGAAGGGACAUGAGGAUCACCCAUGUGCUCGGUUUUG | 11.1 | 19.7 |  | 
44 | CCACCCUGAGGAUAUCCACCCUGAUACAUGAGGAUCACCCAUGUUAAUGCCUGAGUUCCCGGAGAAGGCAGAUUCC | 40.5 | 34.7 |  | 
45 | AGGCCGCUACGCCGGCUUCACGCACAGGAUAUGCAGUUACAUGAGGAUCACCCAUGUGGCCAUGUGCAGAAGGGUGGUUCGUGA |  |  | 22.1 | 5.44
46 | AAACAACAUGAGGAUCACCCAUGUAAGGAUAUGCGAGUUGGGUCAACGAAGGUUGAAGGCAGAAGGUAUAGGGU | 58.5 | 50.4 |  | 
47 | AAAAAGGCAGGAUAUACGAGUCAAAGAAAAGACAAAAGGAGACAUGAGGAUCACCCAUGUAGAAGGGCCAAAAA | 26.7 | 87.7 |  | 
48 | GCGGUCAACGUAGGAUAUCUUCAGCCACAGCGCAUUGCUGUACAUGAGGAUCACCCAUGUCCUGGAGAGAAGGACGGACGGCAG |  |  | 123 | 34.2
49 | GCUGGUCGAGGAUAUACGUGACGUGCUUCGGCACGAGGUCUACAUGAGGAUCACCCAUGUAGAAGGCGACCAGC | 14.5 | 52.7 |  | 
50 | GGAUCGAAUGUGAGGAUAUGCUGGUCCUUGGAUCAGCAGAAGGCACAUGAGGAUCACCCAUGUUUCCACGGUCC | 127 | 869 |  | 
51 | CAAAUCUGAGGAUAUCGAUAUUUGUACAUGAGGAUCACCCAUGUCCUAUUUAUUAUAUUUCGAGAAGGCAGUGUAU | 19.5 | 17.2 |  | 
52 | ACACAGAAAGGAUAUGCAGGGAGAUAAAGCUUCUUGUUCCAACAUGAGGAUCACCCAUGUAGAAGGUUCGAAAA | 32 | 99.5 |  | 
53 | AACUCGUCAGGAUAUGCGCACAGAUAAUACGCUUCACAAUUGCAGAAGGGACAUGAGGAUCACCCAUGUAAAUA | 36.3 | 26.8 |  | 
54 | AACAUGUGAGGAUAUGAGAACAGCCGGGAGGGCUGUGUAAAUUAGAAGGCACAUGAGGAUCACCCAUGUGACCU | 18.2 | 27.8 |  | 
55 | UAAAAGUCAGGAUAUGCGAGAGAUUGAAGUGUGGCAAGGUAGCAGAAGGGACAUGAGGAUCACCCAUGUGUGGC | 52.4 | 115 |  | 
56 | CUGCUCCGUGUAGGAUAUGCAUACUCCCAUUAUGCAGAAGGACAUGAGGAUCACCCAUGUAUGUUAUUAUCACGUGUUGCGUAC | 25.7 | 92.2 |  | 
